Key:
[1] = tested on: SK-OV-3; test: Antiproliferative activity against human SK-OV-3 cells assessed as cell growth inhibition incubated for 48 hrs by MTT assay; assay type: functional, cell-based; settings: SK-OV-3, 48 h
Outline: (§1)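 Cells seeded in 96-well plates and exposed to compounds for 48 h; viability read by MTT. Each experiment repeated three times. SK-OV-3 grown in McCOY's 5A, Bel-7402 and HL-7702 in RPMI-1640, HepG2 in DMEM, Caco-2 in MEM.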

[2] = tested on: HepG2; test: Antiproliferative activity against human HepG2 cells assessed as cell growth inhibition incubated for 48 hrs by MTT assay; assay type: functional, cell-based; settings: HepG2, 48 h; outline: as §1
[3] = tested on: HepG2; test: Antiproliferative activity against human HepG2 cells assessed as cell growth inhibition at 20 uM incubated for 48 hrs by MTT assay relative to control; assay type: functional
[4] = Selectivity index, ratio of IC50 for inhibition of human recombinant N-terminal GST-tagged PARP-2 to IC50 for inhibition of human recombinant GST-tagged PARP-1
[5] = target: Poly [ADP-ribose] polymerase 2 (Homo sapiens, UniProt Q9UGN5); test: Inhibition of human recombinant N-terminal GST-tagged PARP-2 expressed in Baculovirus infected Sf9 cells assessed as reduction in NAD+-dependent ADP ribosylation using histone mixture (H2A and H2B) as substrate in presence of activated DNA incubated for 30 mins by chemiluminescence assay
Sequence of Poly [ADP-ribose] polymerase 2 (Q9UGN5 whole entry): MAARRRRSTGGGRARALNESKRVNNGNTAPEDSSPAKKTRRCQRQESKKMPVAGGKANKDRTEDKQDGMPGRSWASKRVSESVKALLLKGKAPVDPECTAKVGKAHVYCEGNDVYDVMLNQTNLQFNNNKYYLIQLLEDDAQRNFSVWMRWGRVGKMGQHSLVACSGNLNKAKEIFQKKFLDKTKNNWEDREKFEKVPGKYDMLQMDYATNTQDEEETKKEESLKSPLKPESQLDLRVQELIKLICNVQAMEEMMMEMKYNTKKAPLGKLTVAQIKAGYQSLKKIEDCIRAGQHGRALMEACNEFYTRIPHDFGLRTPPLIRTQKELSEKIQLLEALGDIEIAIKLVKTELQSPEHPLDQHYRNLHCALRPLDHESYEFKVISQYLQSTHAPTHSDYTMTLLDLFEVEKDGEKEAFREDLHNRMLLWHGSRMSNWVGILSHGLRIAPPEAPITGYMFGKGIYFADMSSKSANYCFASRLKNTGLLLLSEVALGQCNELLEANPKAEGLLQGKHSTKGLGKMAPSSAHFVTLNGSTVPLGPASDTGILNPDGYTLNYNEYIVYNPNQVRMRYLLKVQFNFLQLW

[6] = tested on: L02; test: Cytotoxicity against human HL7702 cells assessed as cell growth inhibition incubated for 48 hrs by MTT assay; assay type: cell-based; settings: L02, 48 h; outline: as §1
[7] = Cytotoxicity against human HL7702 cells assessed as cell growth inhibition at 20 uM incubated for 48 hrs by MTT assay relative to control; assay type: cell-based; settings: HL7702 (L02) cells
[8] = tested on: Bel-7402; test: Antiproliferative activity against human Bel-7402 cells assessed as cell growth inhibition incubated for 48 hrs by MTT assay; assay type: functional, cell-based; settings: Bel-7402, 48 h; outline: as §1
[9] = target: T1, Poly [ADP-ribose] polymerase 1 (Homo sapiens, UniProt P09874); settings: dose 100.0 nM, time 30.0 min
T1 sequence (P09874 whole entry): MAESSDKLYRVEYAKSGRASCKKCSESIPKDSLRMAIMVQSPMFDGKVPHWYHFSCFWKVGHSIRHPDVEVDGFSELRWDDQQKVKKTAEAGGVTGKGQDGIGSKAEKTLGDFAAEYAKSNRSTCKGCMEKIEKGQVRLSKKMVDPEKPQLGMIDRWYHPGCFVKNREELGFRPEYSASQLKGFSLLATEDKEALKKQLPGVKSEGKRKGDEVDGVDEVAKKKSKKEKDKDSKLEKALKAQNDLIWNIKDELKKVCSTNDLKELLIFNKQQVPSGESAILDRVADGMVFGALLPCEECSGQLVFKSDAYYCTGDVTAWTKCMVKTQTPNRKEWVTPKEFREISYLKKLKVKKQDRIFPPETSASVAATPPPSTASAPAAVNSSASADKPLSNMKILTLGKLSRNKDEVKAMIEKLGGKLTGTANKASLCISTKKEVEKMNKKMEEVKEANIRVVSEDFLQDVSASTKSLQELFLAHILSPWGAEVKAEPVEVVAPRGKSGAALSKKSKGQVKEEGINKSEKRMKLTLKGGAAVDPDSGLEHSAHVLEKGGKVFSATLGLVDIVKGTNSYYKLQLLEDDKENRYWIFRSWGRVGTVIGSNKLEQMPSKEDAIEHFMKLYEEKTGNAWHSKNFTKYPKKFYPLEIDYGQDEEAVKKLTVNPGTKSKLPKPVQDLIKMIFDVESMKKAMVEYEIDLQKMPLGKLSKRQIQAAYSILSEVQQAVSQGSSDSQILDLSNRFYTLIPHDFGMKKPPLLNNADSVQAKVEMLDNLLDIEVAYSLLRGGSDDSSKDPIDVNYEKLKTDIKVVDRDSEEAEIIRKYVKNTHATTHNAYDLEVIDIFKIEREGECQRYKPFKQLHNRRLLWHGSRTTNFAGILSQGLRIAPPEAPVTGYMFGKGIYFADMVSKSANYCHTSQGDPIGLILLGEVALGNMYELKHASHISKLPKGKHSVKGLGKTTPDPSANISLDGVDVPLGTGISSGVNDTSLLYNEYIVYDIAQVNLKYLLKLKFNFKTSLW

[10] = tested on: SK-OV-3; test: Antiproliferative activity against human SK-OV-3 cells assessed as cell growth inhibition at 20 uM incubated for 48 hrs by MTT assay relative to control; assay type: functional
[11] = tested on: Caco-2; test: Antiproliferative activity against human Caco-2 cells assessed as cell growth inhibition incubated for 48 hrs by MTT assay; assay type: functional, cell-based; settings: Caco-2, 48 h; outline: as §1
[12] = tested on: Caco-2; test: Antiproliferative activity against human Caco-2 cells assessed as cell growth inhibition at 20 uM incubated for 48 hrs by MTT assay relative to control; assay type: functional
[13] = tested on: Bel-7402; test: Antiproliferative activity against human Bel-7402 cells assessed as cell growth inhibition at 20 uM incubated for 48 hrs by MTT assay relative to control; assay type: functional
[14] = target: T1, Poly [ADP-ribose] polymerase 1; test: Inhibition of human recombinant GST-tagged PARP-1 expressed in Escherichia coli assessed as reduction in NAD+-dependent ADP ribosylation incubated for 30 mins in presence and NAD by resazurin dye based fluorescence analysis
[15] = Toxicity in Balb/c nude mouse xenografted with human SKOV3 cells assessed as change in body weight at 25 mg/kg, po for 21 days and measured every third day; assay type: organism-based; settings: in vivo, 504 h, time 21 day
Outline: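 Female BALB/c nu/nu mice, 6-8 weeks old, kept under SPF conditions. Each received 5×10^6 SK-OV-3 cells s.c. At 80–120 mm3 tumour volume, mice were split into four groups (n=6). […] Caliper measurement every three days; volume = X × (Y2/2).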

IC50 [1] [µM]	IC50 [2] [µM]	Ratio IC50 [4]	IC50 [5] [µM]	IC50 [8] [µM]	inhibition [9] [%]	IC50 [11] [µM]	IC50 [14] [µM]	Compound	inhibition at 20 µM [3] [%]	IC50 [6] [µM]	inhibition at 48 h, 20 µM [7] [%]	inhibition at 20 µM [10] [%]	inhibition at 20 µM [12] [%]	inhibition at 20 µM [13] [%]	Activity [15]
15.6	10.5	> 17.2	> 1	6.89	72.2	11.3	0.0583	CCOC(=O)c1ccc(NC(=S)N/N=C/c2cc(OC)c(OC)c(Br)c2Br)cc1	73	9.96	97.7	70	76.5	71.9	–
18.2	26.3	> 5.37	> 1	24	51.5	15.9	0.186	COc1cc(/C=N/NC(=S)NCCCN2CCOCC2)c(Br)c(Br)c1OC	40.2	28.9	51	71.5	45.9	89.7	–
3.15	42.4	–	–	35.5	–	65.5	–	O=C(c1cc(Cc2n[nH]c(=O)c3ccccc23)ccc1F)N1CCN(C(=O)C2CC2)CC1 [OLAPARIB]	–	25.8	–	–	–	–	Non-Toxic
